From ChEMBL document CHEMBL5154906, “Design of a Potent, Selective, and Brain-Penetrant Inhibitor of Wnt-Deactivating Enzyme Notum by Optimization of a Crystallographic Fragment Hit” (J Med Chem, 2022)

Assays:
[1] = target: T1, Palmitoleoyl-protein carboxylesterase NOTUM (Homo sapiens, UniProt Q6P988, C330S); assay: Inhibition of human Notum (S81 to T451 residues) Cys330Ser mutant expressed in HEK293S cells using OPTS as substrate incubated for 40 mins by fluorescence based assay
[2] = target: T1, Palmitoleoyl-protein carboxylesterase NOTUM; assay: Inhibition of human Notum (S81 to T451 residues) Cys330Ser mutant expressed in HEK293S cells at 10 uM using OPTS as substrate incubated for 40 mins by fluorescence based assay relative to control; format: cell-based
In short: (§1)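 Recombinant human Notum (81–451, Cys330Ser) was the enzyme and OPTS the carboxylesterase substrate. Values are percent inhibition at a single concentration, 10 μM or 100 μM.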

[3] = Efflux ratio of apparent permeability from basolateral to apical side over apical to basolateral side in MDCK-MDR1 cells; details: dog
[4] = Metabolic stability in mouse liver microsomes assessed as intrinsic clearance; format: ADME, Microsome; details: read-out: CLH
[5] = Metabolic stability in human liver microsomes assessed as intrinsic clearance; format: ADME, Microsome; details: read-out: CLH
[6] = Metabolic stability in mouse hepatocyte assessed as intrinsic clearance measured per 10^6 cells; format: ADME, cell-based; details: hepatocytes, read-out: CLH
[7] = target: T1, Palmitoleoyl-protein carboxylesterase NOTUM; assay: Inhibition of human Notum (S81 to T451 residues) Cys330Ser mutant expressed in HEK293S cells at 100 uM using OPTS as substrate incubated for 40 mins by fluorescence based assay relative to control; format: cell-based; in short: as §1
[8] = Drug uptake in mouse assessed as brain concentration at 30 mg/kg, po administered twice daily for 7 days; format: ADME, organism-based; details: in vivo, 168 h, time 7 day
In short: (§2)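 Mice received 30 mg/kg orally twice daily, at T = 0 and 9 h, in formulation A (DMSO 2% v/v + 10% v/v Solutol in 1× PBS, 98% v/v). Plasma and brain drug concentrations were followed over time.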

[9] = Toxicity in wild type mouse at 30 mg/kg, po administered twice daily for 7 days; details: in vivo, 168 h
[10] = Drug uptake in mouse assessed as plasma concentration at 30 mg/kg, po administered twice daily for 7 days; format: ADME, organism-based; details: in vivo, 168 h, time 7 day; in short: as §2
[11] = in vivo; details: Sprague-Dawley, rat, brain, po, 10 mg/kg
[12] = Metabolic stability in dog liver microsomes assessed as intrinsic clearance; format: ADME, Canis lupus familiaris, Microsome; details: read-out: CLH
[13] = target: Glycogen synthase kinase-3 (Homo sapiens) (UniProt P49840+P49841); assay: Inhibition of GSK3 (unknown origin) at 10 uM relative to control; format: protein assay
[14] = Metabolic stability in rat liver microsomes assessed as intrinsic clearance; format: ADME, Microsome; details: read-out: CLH
[15] = target: Casein kinase I isoform alpha (Homo sapiens) (UniProt P48729); assay: Inhibition of CK1 (unknown origin) at 10 uM relative to control
[16] = Toxicity in aged APP/PS1 mouse at 30 mg/kg, po administered twice daily for 7 days; details: in vivo, 168 h

T1 sequence (Q6P988 20-496 C330S limits assumed): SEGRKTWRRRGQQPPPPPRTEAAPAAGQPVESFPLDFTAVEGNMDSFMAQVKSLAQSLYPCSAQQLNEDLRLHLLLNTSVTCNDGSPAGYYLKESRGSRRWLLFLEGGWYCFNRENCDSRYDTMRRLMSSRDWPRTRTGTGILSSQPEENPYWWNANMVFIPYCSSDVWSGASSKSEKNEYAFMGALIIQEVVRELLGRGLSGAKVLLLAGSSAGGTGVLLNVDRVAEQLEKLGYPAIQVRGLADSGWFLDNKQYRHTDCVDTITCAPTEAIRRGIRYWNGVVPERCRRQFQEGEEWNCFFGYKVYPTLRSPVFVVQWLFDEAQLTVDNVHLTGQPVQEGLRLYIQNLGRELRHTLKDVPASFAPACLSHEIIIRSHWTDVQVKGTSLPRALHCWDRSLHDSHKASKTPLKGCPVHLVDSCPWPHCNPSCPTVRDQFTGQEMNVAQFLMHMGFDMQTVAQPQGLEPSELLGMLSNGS
Glycogen synthase kinase-3 (Homo sapiens), sequence (P49840 whole entry, looked up): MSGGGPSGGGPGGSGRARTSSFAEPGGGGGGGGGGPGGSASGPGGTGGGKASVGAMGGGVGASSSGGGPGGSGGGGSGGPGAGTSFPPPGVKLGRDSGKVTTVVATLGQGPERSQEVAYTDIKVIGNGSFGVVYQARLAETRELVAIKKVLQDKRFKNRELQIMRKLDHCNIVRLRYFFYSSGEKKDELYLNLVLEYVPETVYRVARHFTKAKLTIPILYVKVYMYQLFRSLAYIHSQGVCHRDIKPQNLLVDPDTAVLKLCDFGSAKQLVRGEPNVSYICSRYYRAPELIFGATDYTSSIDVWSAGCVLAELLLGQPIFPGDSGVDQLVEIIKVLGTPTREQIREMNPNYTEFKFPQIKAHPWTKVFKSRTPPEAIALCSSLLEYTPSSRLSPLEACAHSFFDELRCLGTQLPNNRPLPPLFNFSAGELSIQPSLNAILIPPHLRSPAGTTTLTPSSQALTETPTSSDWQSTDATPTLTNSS
Glycogen synthase kinase-3 (Homo sapiens), sequence (P49841 whole entry, looked up): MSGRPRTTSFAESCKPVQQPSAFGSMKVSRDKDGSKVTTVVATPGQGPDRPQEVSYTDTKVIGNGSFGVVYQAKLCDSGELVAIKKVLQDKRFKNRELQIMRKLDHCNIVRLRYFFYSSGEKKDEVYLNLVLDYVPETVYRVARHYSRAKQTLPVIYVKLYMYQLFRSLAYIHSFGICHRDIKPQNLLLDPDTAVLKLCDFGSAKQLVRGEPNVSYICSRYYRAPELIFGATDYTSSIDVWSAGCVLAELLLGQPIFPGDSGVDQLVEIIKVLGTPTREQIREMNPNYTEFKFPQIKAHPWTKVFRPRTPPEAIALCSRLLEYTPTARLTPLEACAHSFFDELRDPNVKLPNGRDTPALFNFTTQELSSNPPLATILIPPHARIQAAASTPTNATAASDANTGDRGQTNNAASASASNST
Casein kinase I isoform alpha (Homo sapiens), sequence (P48729 2-337 limits assumed): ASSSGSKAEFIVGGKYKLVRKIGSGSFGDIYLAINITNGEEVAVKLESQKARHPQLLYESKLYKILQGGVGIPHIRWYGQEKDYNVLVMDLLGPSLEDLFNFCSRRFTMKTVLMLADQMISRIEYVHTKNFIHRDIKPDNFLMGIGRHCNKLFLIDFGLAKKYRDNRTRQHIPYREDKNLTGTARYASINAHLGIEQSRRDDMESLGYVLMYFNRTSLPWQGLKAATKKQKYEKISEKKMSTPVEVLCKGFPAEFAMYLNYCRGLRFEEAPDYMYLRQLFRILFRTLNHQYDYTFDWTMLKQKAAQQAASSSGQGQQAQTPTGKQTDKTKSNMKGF

OCc1cn(-c2cccc(C(F)(F)F)c2)nn1
IC50 [1]: 2.3 µM

OCc1cn(-c2ccc3c(c2)OCO3)nn1
IC50 [1]: 28 µM

OCc1cn(-c2cc(Cl)cc(Cl)c2)nn1
IC50 [1]: 2.4 µM

Cc1cccc(-n2cc(CO)nn2)c1
inhibition at 10 µM [2]: 40%

OCc1cn(-c2ccccc2Cl)nn1
IC50 [1]: 32 µM

OCc1cn(-c2cccc(Cl)c2Cl)nn1
IC50 [1]: 5.1 µM

OCc1cn(-c2ccc(C(F)(F)F)cc2)nn1
IC50 [1]: 8.8 µM

OCc1cn(-c2cc(Cl)ccc2Cl)nn1
IC50 [1]: 23 µM

OCc1cn(-c2ccccc2F)nn1
IC50 [1]: 64 µM

FC(F)(F)c1c(Cl)cnc(-n2ccnn2)c1Cl
Ratio [3]: 2.5

OCc1cn(-c2ccc3c(c2)OCCO3)nn1
IC50 [1]: 32 µM

OCc1cn(-c2ccc(Cl)c(C(F)(F)F)c2Cl)nn1
microsomal CLint [4]: 6.7 µL/min/mg
microsomal CLint [5]: 1.7 µL/min/mg
hepatocyte CLint [6]: 48 µL/min/1e6 cells

Cc1ccc(-n2cc(CO)nn2)cc1C
IC50 [1]: 0.73 µM

OCc1cn(-c2ccc(F)cc2)nn1
inhibition at 100 µM [7]: 40%

OCc1cn(-c2cccc(Cl)c2)nn1
IC50 [1]: 6.3 µM

OCc1cn(-c2ccc(C(F)(F)F)c(Cl)c2)nn1
IC50 [1]: 1 µM

FC(F)(F)c1c(Cl)ccc(-n2ccnn2)c1Cl
Ct [8]: Active
Activity [9]: Non-Toxic
Cp [10]: Active
AUC(0-inf) [11]: 46100 ng·h/mL
microsomal CLint [4]: 3.2 µL/min/mg
microsomal CLint [5]: 1.5 µL/min/mg
hepatocyte CLint [6]: 19.4 µL/min/1e6 cells
microsomal CLint [12]: 10.8 µL/min/mg
inhibition [13]: < 50%
microsomal CLint [14]: < 9.6 µL/min/mg
inhibition [15]: < 50%
Activity [16]: Non-Toxic

OCc1cn(-c2ccc(Cl)c(C(F)(F)F)c2)nn1
IC50 [1]: 0.065 µM

OCc1cn(-c2ccc(Cl)c(Cl)c2)nn1
microsomal CLint [5]: 12 µL/min/mg
IC50 [1]: 0.5 µM

[2H]c1nnn(-c2ccc(Cl)c(C(F)(F)F)c2Cl)c1[2H]
microsomal CLint [4]: 5.4 µL/min/mg

OCc1cn(-c2ccc(Cl)cc2Cl)nn1
IC50 [1]: 5.6 µM
